From ChEMBL document CHEMBL4834471 (J Med Chem, 2021)
The source made the active and inactive calls. The calls are words filed in the database; no cut-off is given here.

Key:
Mus musculus = experiment: Antiinflammatory activity in zymosan-induced CD-1 mouse peritonitis model assessed as reduction in LTC4 level at 3 mg/kg, po preincubated with compound for 60 mins followed by zymosan addition and measured after 30 mins by ELISA; assay type: functional, organism-based; settings: time 90.0 min
Procedure, shortened: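 Oral dosing at 3 mg/kg in zymosan-induced peritonitis; mice killed 30 min after zymosan; LTC4 in peritoneal exudate measured by ELISA; two-tailed unpaired t-test of log data.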

Monocyte = experiment: Cytotoxicity against human monocytes assessed as reduction in LDH release at 1 to 10 uM after 2 to 24 hrs by CytoTox96 nonradioactive assay; assay type: cell-based; settings: dose lower 1 µM, time lower 2 hrs, dose upper 10 µM, time upper 24 hrs
Procedure, shortened: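 Monocytes at 4 × 10^5/mL in monocyte medium treated 2 or 24 h at 37 °C, 5% CO2, with 0.1% DMSO vehicle. LDH release measured by CytoTox 96 kit, with Triton X-100 (0.8%) defining maximum release.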

SMILES | Activity (Mus musculus) | Activity (Monocyte)
CC(c1cc2ccccc2s1)N(O)C(N)=O (configuration not stated) | inactive | 
Cc1c(C)c2c(c(C)c1O)CC[C@@](C)(CCCC(C)CCCC(C)CCCC(C)C(=O)O)O2 (some centres not stated) |  | Non-Toxic
